# Measured values: PMC9305876 (International Journal of Cosmetic Science, 2022)
# pIC50: −log10 of the molar value.
# Legend:
# [1] = tested on: primary human epidermal melanocytes; assay: Melanin content assay in melanocyte cultures; type: cell-based; conditions: for reduction in melanin synthesis: 72 h; for inhibition of melanin production in melanocytes: 72 h of treatment, at similar doses, mean ± SD
# [2] = target: T1, recombinant human tyrosinase (Homo sapiens, UniProt P14679); assay: biochemical
# T1 sequence (P14679 19-476 limits assumed): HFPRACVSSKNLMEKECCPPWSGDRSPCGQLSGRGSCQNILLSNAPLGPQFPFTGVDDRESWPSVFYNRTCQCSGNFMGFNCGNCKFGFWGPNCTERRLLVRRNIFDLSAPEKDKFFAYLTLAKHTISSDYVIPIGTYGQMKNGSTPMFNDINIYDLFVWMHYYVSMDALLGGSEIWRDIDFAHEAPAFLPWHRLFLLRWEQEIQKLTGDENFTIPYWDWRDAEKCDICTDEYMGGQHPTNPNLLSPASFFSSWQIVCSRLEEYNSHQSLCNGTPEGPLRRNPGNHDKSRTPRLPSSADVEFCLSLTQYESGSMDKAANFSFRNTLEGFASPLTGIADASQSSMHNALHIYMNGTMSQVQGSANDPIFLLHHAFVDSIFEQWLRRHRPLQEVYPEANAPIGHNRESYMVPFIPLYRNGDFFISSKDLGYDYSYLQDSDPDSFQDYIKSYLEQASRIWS
# [3] = tested on: primary melanocytes; assay: Cell viability; type: cell-based, human
# Method in brief: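 Neonatal foreskin primary human epidermal melanocytes at passages 4–6 were grown in Medium 254‑CF with melanocyte growth supplement at 37°C and 5% CO2. They were exposed to test compound for 72 h, starting 24 h after plating, alongside 0.1% (v/v) DMSO or medium vehicle controls. Cells were washed in Ca/Mg‑free PBS and loaded with 1 µM Calcein‑AM for 30 min at 37°C, protected from light. Fluorescence was read at ex 490/em 520 nm, with cell‑free blank wells.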
SMILES,reduction in melanin synthesis ([1]; 4‐HR alone (comparator to 1 µM in combination)),inhibition of melanin production in melanocytes [1],pIC50 [2],maximum non‐cytotoxic dose for primary melanocytes [3],reduction in melanin synthesis ([1]; niacinamide alone (comparator to 10 mM in combination))
"CCCCCCc1ccc(O)cc1O [4‐HR, 4‐hexylresorcinol]",7.3 ± 3%,35 ± 1.9%,4.80,10 µM,–
NC(=O)c1cccnc1 [niacinamide],–,–,–,10000 µM,7.2 ± 4.3%
"CCCCc1ccc(O)cc1O [4‐BR, 4‐butylresorcinol]",–,28.6 ± 3%,4.89,–,–
"Oc1ccc(O)cc1 [Hydroquinone, hydroquinone]",–,–,< 3.00,–,–
